Results reported in ChEMBL document CHEMBL2321690, “New betulinic acid derivatives for bevirimat-resistant human immunodeficiency virus type-1” (J Med Chem, 2013).
Activity calls are given as the source filed them. The calls are words filed in the database; no cut-off is given here.

Experiments:
[1] = (§1) Inhibition of wild type Human immunodeficiency virus 1 NL4-3 envelope glycoprotein gp160-mediated cell-cell fusion between virus-infected monkey COS cells to human TZM-bl cells after 24 hrs by luciferase reporter gene assay; format: cell-based; conditions: Human immunodeficiency virus 1, NL4-3, COS
Outline: (§2)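 COS cells (1 × 10^6 cells/mL) electroporated (950 µF, 150 V) with vector expressing NL4-3 Env and tat, then cultured one day. Mixed with TZM-bl cells with inhibitor over a 1–10000 nM range. Luciferase (RLU) in fused cells read 24 h after mixing, expressed as % of no-compound fusion. Points are mean ± SD of three tests.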

COS = assay: as §1; format: cell-based; outline: as §2
[2] = test system: Human immunodeficiency virus 1; assay: Antiviral activity against bevirimat-resistant Human immunodeficiency virus 1 NL4-3 harboring gag V370A mutant infected in human 293T cells assessed as inhibition of CA-SP1 cleavage measured 2 days post infection by Western blotting analysis; format: functional, organism-based
Outline: (§3)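 Provirus plasmids (pNL4-3/V370A, pNL4-3/V362I, with pNL4-3 alongside) transfected into 293T cells, and virus produced in presence of compound. Supernatant virus harvested two days after transfection. Western blot with anti-p24 monoclonal antibody (183-H12-5C) to detect accumulation of CA-SP1 (p25), indicating inhibited CA-SP1 cleavage.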

[3] = test system: Human immunodeficiency virus 1; assay: Antiviral activity against 0.001 MOI wild type Human immunodeficiency virus 1 NL4-3 infected in human MT4 cells assessed as inhibition of viral replication measured 4 days post infection by ELISA; format: functional, organism-based; conditions: Human immunodeficiency virus 1, NL4-3, MT4, 96 h
Outline: (§4)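 Mutations introduced into pNL4-3 by site-directed mutagenesis. MT4 cells infected with wild-type NL4-3 or resistant variant at 0.001 TCID50/cell in presence of graded compound concentrations. Supernatant p24 measured by ELISA on day 4 post-infection. IC50 is the concentration reducing p24 by 50%, reported as mean ± SD with the number of tests given per value.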

[4] = test system: Human immunodeficiency virus 1; assay: Antiviral activity against 0.001 MOI bevirimat-resistant Human immunodeficiency virus 1 NL4-3 harboring gag V370A mutant infected in human MT4 cells assessed as inhibition of viral replication measured 4 days post infection by ELISA; format: functional, organism-based; conditions: Human immunodeficiency virus 1, NL4-3, MT4, 96 h; outline: as §4
[5] = test system: Human immunodeficiency virus 1; assay: Antiviral activity against 0.001 MOI bevirimat-resistant Human immunodeficiency virus 1 NL4-3 harboring gag V362I mutant infected in human MT4 cells assessed as inhibition of viral replication measured 4 days post infection by ELISA; format: functional, organism-based; conditions: Human immunodeficiency virus 1, NL4-3, MT4, 96 h; outline: as §4
[6] = test system: Human immunodeficiency virus 1; assay: Antiviral activity against wild type Human immunodeficiency virus 1 NL4-3 infected in human 293T cells assessed as inhibition of CA-SP1 cleavage measured 2 days post infection by Western blotting analysis; format: functional, organism-based
Outline: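 293T cells transfected with pNL4-3 proviral plasmid and cultured with compounds. Culture supernatant collected 2 days after transfection. Western blot with anti-p24 monoclonal antibody (hybridoma 183-H12-5C) detected CA-SP1 (p25) accumulation, taken as the measure of blocked CA-SP1 cleavage.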

[7] = test system: Human immunodeficiency virus 1; assay: Antiviral activity against 0.001 MOI bevirimat-resistant Human immunodeficiency virus 1 NL4-3 harboring gag V370 deletion mutant infected in human MT4 cells assessed as inhibition of viral replication measured 4 days post infection by ELISA; format: functional, organism-based; conditions: Human immunodeficiency virus 1, NL4-3, MT4, 96 h; outline: as §4
MT4 = assay: Cytotoxicity against human MT4 cells for 4 days; format: cell-based; conditions: mt4, 96 h
Outline: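 MT4 cells cultured with various compound concentrations for 4 days. Viability read by a CytoTox-Glo luminescent cytotoxicity assay. CC50 is the concentration reducing viable cells by 50%.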

[8] = test system: Human immunodeficiency virus 1; assay: Antiviral activity against 0.001 MOI bevirimat-resistant Human immunodeficiency virus 1 NL4-3 harboring gag T371 deletion mutant infected in human MT4 cells assessed as inhibition of viral replication measured 4 days post infection by ELISA; format: functional, organism-based; conditions: Human immunodeficiency virus 1, NL4-3, MT4, 96 h; outline: as §4
[9] = test system: Human immunodeficiency virus 1; assay: Antiviral activity against bevirimat-resistant Human immunodeficiency virus 1 NL4-3 harboring gag V362I mutant infected in human 293T cells assessed as inhibition of CA-SP1 cleavage measured 2 days post infection by Western blotting analysis; format: functional, organism-based; outline: as §3
[10] = test system: Human immunodeficiency virus 1; assay: Potency index, ratio of bevirimat IC50 to compound IC50 for 0.001 MOI bevirimat-resistant Human immunodeficiency virus 1 NL4-3 harboring gag V370A mutant infected in human MT4 cells; format: functional

Row | Compound | IC50 [1] [nM] | inhibition (COS) | inhibition [2] | IC50 [3] [nM] | IC50 [4] [nM] | IC50 [5] [nM] | inhibition [6] | IC50 [7] [nM] | CC50 (MT4) [nM] | IC50 [8] [nM] | inhibition [9] | Ratio IC50 [10]
1 | C=C(C)[C@@H]1CC[C@]2(C(=O)NCCCCCCCNC(C)=O)CC[C@]3(C)[C@H](CC[C@@H]4[C@@]5(C)CC[C@H](O)C(C)(C)[C@@H]5CC[C@]43C)[C@@H]12 | 42 |  |  |  |  |  |  |  |  |  |  | 
2 | C=C(C)[C@@H]1CC[C@]2(C(=O)O)CC[C@]3(C)[C@H](CC[C@@H]4[C@@]5(C)CC[C@H](OC(=O)CC(C)(C)C(=O)O)C(C)(C)[C@@H]5CC[C@]43C)[C@@H]12 [BEVIRIMAT] |  | inactive | inactive | 76 | > 5000 | > 6800 | Active | > 6800 | > 10000 | > 6800 |  | 
3 | C=C(C)[C@@H]1CC[C@]2(C(=O)NCCCCCCCCC(=O)N[C@@H](CCC(N)=O)C(=O)OC)CC[C@]3(C)[C@H](CC[C@@H]4[C@@]5(C)CC[C@H](OC(=O)CC(C)(C)C(=O)O)C(C)(C)[C@@H]5CC[C@]43C)[C@@H]12 |  | inactive | Active | 9 | 160 | 16 |  | 320 | > 10000 | 67 | Active | 20
